Columns and labels:
Bcr/Abl fusion protein [1] = target: Bcr/Abl fusion protein (Homo sapiens, UniProt P00519); experiment: Inhibition of wild type BCR/ABL (unknown origin) measured after 60 mins in presence of ATP by ADP-Glo kinase assay; assay type: protein assay
Bcr/Abl fusion protein [2] = target: Bcr/Abl fusion protein (Homo sapiens, UniProt P00519, T315I); experiment: Inhibition of BCR/ABL T315I mutant (unknown origin) measured after 60 mins in presence of ATP by ADP-Glo kinase assay; assay type: protein assay
K562 = experiment: Antiproliferative activity against human BCR/ABL positive K562 cells assessed as growth inhibition measured after 48 hrs by MTT assay; assay type: functional, cell-based; details: K562, 48 h
How it was run: (§1)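 K562 and K562R (T315I) cells grown in RPMI 1640 + 10% FBS; 2500 cells/well seeded, 12 h at 37 °C, 5% CO2, then compounds at indicated final concentrations for 48 h. MTT 0.5 mg/mL final, 4 h at 37 °C; supernatant removed, DMSO added, absorbance at 490 nm. IC50 calculated from inhibition ratios.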

[3] = target: Proto-oncogene tyrosine-protein kinase Src (Homo sapiens, UniProt P12931); experiment: Inhibition of human recombinant full length N-terminal GST tagged SRC expressed in Escherichia coli using KVEKIGEGTYGVVYK-amide as substrate measured after 60 mins in presence of ATP by ADP-Glo kinase assay
Sequence of Proto-oncogene tyrosine-protein kinase Src (P12931 2-536 limits assumed): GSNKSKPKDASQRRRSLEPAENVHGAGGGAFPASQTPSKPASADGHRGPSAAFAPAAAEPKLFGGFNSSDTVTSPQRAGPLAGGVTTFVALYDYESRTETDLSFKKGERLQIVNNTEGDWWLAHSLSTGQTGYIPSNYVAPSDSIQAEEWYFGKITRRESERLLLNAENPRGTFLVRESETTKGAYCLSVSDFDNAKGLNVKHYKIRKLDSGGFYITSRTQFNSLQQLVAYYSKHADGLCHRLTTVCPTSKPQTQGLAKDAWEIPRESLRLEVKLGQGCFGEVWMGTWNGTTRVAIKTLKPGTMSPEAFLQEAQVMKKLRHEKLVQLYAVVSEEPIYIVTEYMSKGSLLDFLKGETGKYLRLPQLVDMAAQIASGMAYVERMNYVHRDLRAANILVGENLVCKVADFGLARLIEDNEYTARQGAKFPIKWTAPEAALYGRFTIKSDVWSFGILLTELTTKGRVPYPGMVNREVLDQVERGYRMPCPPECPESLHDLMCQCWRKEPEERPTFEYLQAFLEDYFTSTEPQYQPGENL
How it was run: (§2)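 ADP-Glo luminescence format: kinase with substrate/ATP mix and inhibitor in 40 mM Tris pH 7.4, 10 mM MgCl2, 0.1 mg/mL BSA, 1 mM DTT, 60 min at 30 °C. ADP-Glo reagent 40 min at room temperature to stop and deplete ATP, then detection reagent 30 min; luminescence read.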

[4] = target: Tyrosine-protein kinase HCK (Homo sapiens, UniProt P08631); experiment: Inhibition of human recombinant N-terminal GST tagged HCK (230 to 497 residues) expressed in baculovirus infected Sf9 cells using poly (Glu,Tyr) 4:1 as substrate measured after 60 mins in presence of ATP by ADP-Glo kinase assay; how it was run: as §2
Sequence of Tyrosine-protein kinase HCK (P08631 whole entry, the tested form may be a part): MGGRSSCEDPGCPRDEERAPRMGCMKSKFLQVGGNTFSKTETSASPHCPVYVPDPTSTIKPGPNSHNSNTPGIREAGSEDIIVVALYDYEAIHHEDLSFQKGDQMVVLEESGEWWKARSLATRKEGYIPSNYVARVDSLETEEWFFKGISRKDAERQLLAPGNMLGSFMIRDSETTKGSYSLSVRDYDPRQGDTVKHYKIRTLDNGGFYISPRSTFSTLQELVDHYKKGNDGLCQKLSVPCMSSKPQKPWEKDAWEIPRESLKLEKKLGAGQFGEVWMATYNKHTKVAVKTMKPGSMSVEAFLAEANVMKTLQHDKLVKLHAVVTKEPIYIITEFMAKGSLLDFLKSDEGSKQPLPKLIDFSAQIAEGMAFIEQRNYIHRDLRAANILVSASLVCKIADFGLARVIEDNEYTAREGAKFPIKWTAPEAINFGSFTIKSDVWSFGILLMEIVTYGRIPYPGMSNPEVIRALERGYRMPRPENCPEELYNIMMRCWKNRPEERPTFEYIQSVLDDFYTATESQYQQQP

[5] = target: Mitogen-activated protein kinase 14 (Homo sapiens, UniProt Q16539); experiment: Inhibition of human recombinant full length N-terminal GST tagged p38alpha expressed in baculovirus infected Sf9 cells using p38 peptide as substrate measured after 60 mins in presence of ATP by ADP-Glo kinase assay; how it was run: as §2
Sequence of Mitogen-activated protein kinase 14 (Q16539 whole entry): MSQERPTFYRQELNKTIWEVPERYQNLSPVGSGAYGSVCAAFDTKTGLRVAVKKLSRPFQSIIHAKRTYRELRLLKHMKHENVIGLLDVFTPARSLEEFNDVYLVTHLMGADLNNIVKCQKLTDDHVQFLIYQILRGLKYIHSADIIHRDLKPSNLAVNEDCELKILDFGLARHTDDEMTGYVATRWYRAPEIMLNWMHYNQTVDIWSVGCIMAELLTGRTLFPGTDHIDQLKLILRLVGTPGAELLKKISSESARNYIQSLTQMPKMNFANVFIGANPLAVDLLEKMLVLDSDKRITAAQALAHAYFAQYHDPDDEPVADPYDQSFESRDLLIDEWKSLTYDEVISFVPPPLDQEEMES

K-562R = experiment: Antiproliferative activity against human K562R cells expressing BCR/ABL T315I mutant assessed as growth inhibition measured after 48 hrs by MTT assay; assay type: functional, cell-based; how it was run: as §1
HEK293 = experiment: Cytotoxicity against human HEK293 cells upto 150 uM measured after 48 hrs by MTT assay; assay type: cell-based; details: hek293, 48 h
How it was run: (§3)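 Normal human cells (EA.hy926, Hek293) kept in DMEM + 10% FBS; 2500 cells/well, 12 h preincubation at 37 °C, 5% CO2; compound added at indicated final concentrations for 48 h. MTT at 0.5 mg/mL final for 4 h, formazan dissolved in DMSO, absorbance read at 490 nm.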

EA.hy 926 = experiment: Cytotoxicity against human EAhy926 cells upto 150 uM measured after 48 hrs by MTT assay; assay type: cell-based; details: ea.hy 926, 48 h; how it was run: as §3
[6] = target: Bcr/Abl fusion protein (Homo sapiens) (UniProt P00519+P11274); experiment: Inhibition of BCR/ABL phosphorylation in human K562 cells measured after 4 hrs by Western blot analysis; assay type: cell-based
How it was run: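 K562 cells exposed to DMSO vehicle or drug for 4 h, lysed in SDS sample buffer, BCA-normalized; equal protein run on SDS-PAGE, transferred to PVDF, blocked in 5% milk/TBS-0.1% Tween-20. Probed overnight at 4 °C for Bcr-Abl, p-Bcr-Abl, actin; HRP secondaries 2 h at room temperature; ECL detection.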

SMILES | IC50 (Bcr/Abl fusion protein [1]) [µM] | IC50 (Bcr/Abl fusion protein [2]) [µM] | IC50 (K562) [µM] | further results
Nc1n[nH]c2cc(-c3ccc(C(=O)NCCNC(=O)c4ccc(Br)cc4)cc3)ccc12 | 2.16 | 2.68 | 14 | –
Cc1ccc(C(=O)NCCNC(=O)c2ccc(-c3cccc4[nH]nc(N)c34)cc2)cc1 | – | – | 5.93 | –
Nc1n[nH]c2cc(-c3ccc(C(=O)N4CCN(C(=O)c5ccc(F)cc5)CC4)cc3)ccc12 | 2.34 | 8.6 | 39.1 | –
Nc1n[nH]c2cc(-c3ccc(C(=O)NCCNC(=O)c4ccc(F)cc4)cc3)ccc12 | 2.45 | 61.2 | 13.4 | –
Nc1n[nH]c2cccc(-c3ccc(C(=O)N4CCN(C(=O)c5ccc(Cl)c(C(F)(F)F)c5)CC4)cc3)c12 | 10.7 | 2.08 | 4.9 | –
Cc1ccc(C(=O)N2CCN(C(=O)c3ccc(-c4cccc5[nH]nc(N)c45)cc3)CC2)cc1 | 5.85 | 179 | > 150 | –
CN(C)c1ccc(C(=O)N2CCN(C(=O)c3ccc(-c4ccc5c(N)n[nH]c5c4)cc3)CC2)cc1 | 2.54 | 6.23 | 61.2 | –
Nc1n[nH]c2cc(-c3ccc(C(=O)NCCNC(=O)c4ccc(Cl)c(C(F)(F)F)c4)cc3)ccc12 | 0.043 | 0.17 | 1.65 | IC50 [3]: 15.1 µM; IC50 [4]: > 100 µM; IC50 [5]: 34.5 µM; IC50 (K-562R): 5.42 µM; Activity (HEK293): Non-Toxic; Activity (EA.hy 926): Non-Toxic; inhibition [6]: Dose-dependent effect
Nc1n[nH]c2cccc(-c3ccc(C(=O)NCCNC(=O)c4ccc(Br)cc4)cc3)c12 | 31.6 | 94.8 | > 150 | –
CN(C)c1ccc(C(=O)NCCNC(=O)c2ccc(-c3cccc4[nH]nc(N)c34)cc2)cc1 | 5.75 | 76.8 | > 150 | –
Nc1n[nH]c2cc(-c3ccc(C(=O)N4CCN(C(=O)c5ccc(Cl)c(C(F)(F)F)c5)CC4)cc3)ccc12 | 1.99 | 5.33 | 4.84 | –
CN(C)c1ccc(C(=O)NCCNC(=O)c2ccc(-c3ccc4c(N)n[nH]c4c3)cc2)cc1 | 3.45 | 0.29 | 7.52 | –
CN(C)c1ccc(C(=O)N2CCN(C(=O)c3ccc(-c4cccc5[nH]nc(N)c45)cc3)CC2)cc1 | 4.28 | 86.1 | > 150 | –
Nc1n[nH]c2cccc(-c3ccc(C(=O)NCCNC(=O)c4ccc(Cl)c(C(F)(F)F)c4)cc3)c12 | 0.11 | 20 | 17.1 | –
Nc1n[nH]c2cccc(-c3ccc(C(=O)N4CCN(C(=O)c5ccc(F)cc5)CC4)cc3)c12 | 17.6 | 20.9 | 102 | –
Nc1n[nH]c2cc(-c3ccc(C(=O)N4CCN(C(=O)c5ccc(Br)cc5)CC4)cc3)ccc12 | 6.28 | 31.9 | 11.3 | –
Cc1ccc(C(=O)NCCNC(=O)c2ccc(-c3ccc4c(N)n[nH]c4c3)cc2)cc1 | 0.38 | 4.3 | 1.45 | –
Nc1n[nH]c2cccc(-c3ccc(C(=O)N4CCN(C(=O)c5ccc(Br)cc5)CC4)cc3)c12 | 7.12 | 1.5 | 9.25 | –
Nc1n[nH]c2cccc(-c3ccc(C(=O)NCCNC(=O)c4ccc(F)cc4)cc3)c12 | 1.35 | 38.5 | 9.49 | –
Cc1ccc(C(=O)N2CCN(C(=O)c3ccc(-c4ccc5c(N)n[nH]c5c4)cc3)CC2)cc1 | 32.2 | 3.72 | 59.3 | –
Cc1ccc(NC(=O)c2ccc(CN3CCN(C)CC3)cc2)cc1Nc1nccc(-c2cccnc2)n1 [IMATINIB] | – | – | 4.26 | IC50 (K-562R): 90 µM

Reference: ChEMBL document CHEMBL4364257, “Discovery of novel Bcr-AblT315I inhibitors with flexible linker. Part 1: Confirmation optimization of phenyl-1H-indazol-3-amine as hinge binding moiety” (Eur J Med Chem, 2019)
